Measurements from ChEMBL document CHEMBL1152290, “Bis-pyranobenzoquinones as a new family of reversal agents of the multidrug resistance phenotype mediated by P-glycoprotein in mammalian cells and the protozoan parasite Leishmania” (J Med Chem, 2008).
One block for each compound: values may come before it. Activity calls are given as the source filed them. No cut-off for these calls is given here.

Assays:
[1] = biological target: T1, Broad substrate specificity ATP-binding cassette transporter ABCG2 (Homo sapiens, UniProt Q9UNQ0); assay: Inhibition of BCRP expressed in HEK293 cells assessed as mitoxantrone accumulation at 10 uM by spectrofluorimetry; type: cell-based; conditions: hek293, 10 µM
T1 sequence (Q9UNQ0 whole entry): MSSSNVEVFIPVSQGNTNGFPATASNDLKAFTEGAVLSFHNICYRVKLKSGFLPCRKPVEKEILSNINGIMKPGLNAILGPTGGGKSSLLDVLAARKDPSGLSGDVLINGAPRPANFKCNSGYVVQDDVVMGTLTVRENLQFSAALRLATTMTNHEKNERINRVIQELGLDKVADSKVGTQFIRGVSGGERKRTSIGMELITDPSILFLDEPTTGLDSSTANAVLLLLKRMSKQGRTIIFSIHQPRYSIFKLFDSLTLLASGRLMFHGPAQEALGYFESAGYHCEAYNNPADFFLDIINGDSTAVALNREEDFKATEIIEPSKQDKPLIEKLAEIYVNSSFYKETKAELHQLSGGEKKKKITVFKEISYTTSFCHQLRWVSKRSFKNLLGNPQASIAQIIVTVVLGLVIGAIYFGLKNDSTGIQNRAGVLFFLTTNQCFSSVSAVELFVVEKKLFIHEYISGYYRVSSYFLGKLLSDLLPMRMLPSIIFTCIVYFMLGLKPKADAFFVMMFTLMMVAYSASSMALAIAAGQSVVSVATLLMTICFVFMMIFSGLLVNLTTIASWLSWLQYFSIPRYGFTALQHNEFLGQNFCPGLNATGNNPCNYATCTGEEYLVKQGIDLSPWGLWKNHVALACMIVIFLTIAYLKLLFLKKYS
Summary of the method: (§1)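 Transfected cell monolayers were incubated 2 h at 37 °C with or without 10 µM compound in DMEM plus 10% HIFBS. Substrates were 5 µM mitoxantrone for HEK293-BCRP (R482) or 2 µM calcein-AM for 2008-MRP1. Cells were washed twice, lysed overnight at 4 °C in the dark in 20 mM Tris-HCl pH 7.4 with 0.2% SDS, and lysate fluorescence was read on a microplate spectrofluorometer.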

[2] = biological target: Multidrug resistance-associated protein 1 (Homo sapiens, UniProt P33527); assay: Inhibition of MRP1 expressed in human 2008 cells assessed as calcein-AM accumulation at 10 uM by spectrofluorimetry; type: cell-based; conditions: human, 2008, 10 µM; summary of the method: as §1
Sequence of Multidrug resistance-associated protein 1 (P33527 whole entry): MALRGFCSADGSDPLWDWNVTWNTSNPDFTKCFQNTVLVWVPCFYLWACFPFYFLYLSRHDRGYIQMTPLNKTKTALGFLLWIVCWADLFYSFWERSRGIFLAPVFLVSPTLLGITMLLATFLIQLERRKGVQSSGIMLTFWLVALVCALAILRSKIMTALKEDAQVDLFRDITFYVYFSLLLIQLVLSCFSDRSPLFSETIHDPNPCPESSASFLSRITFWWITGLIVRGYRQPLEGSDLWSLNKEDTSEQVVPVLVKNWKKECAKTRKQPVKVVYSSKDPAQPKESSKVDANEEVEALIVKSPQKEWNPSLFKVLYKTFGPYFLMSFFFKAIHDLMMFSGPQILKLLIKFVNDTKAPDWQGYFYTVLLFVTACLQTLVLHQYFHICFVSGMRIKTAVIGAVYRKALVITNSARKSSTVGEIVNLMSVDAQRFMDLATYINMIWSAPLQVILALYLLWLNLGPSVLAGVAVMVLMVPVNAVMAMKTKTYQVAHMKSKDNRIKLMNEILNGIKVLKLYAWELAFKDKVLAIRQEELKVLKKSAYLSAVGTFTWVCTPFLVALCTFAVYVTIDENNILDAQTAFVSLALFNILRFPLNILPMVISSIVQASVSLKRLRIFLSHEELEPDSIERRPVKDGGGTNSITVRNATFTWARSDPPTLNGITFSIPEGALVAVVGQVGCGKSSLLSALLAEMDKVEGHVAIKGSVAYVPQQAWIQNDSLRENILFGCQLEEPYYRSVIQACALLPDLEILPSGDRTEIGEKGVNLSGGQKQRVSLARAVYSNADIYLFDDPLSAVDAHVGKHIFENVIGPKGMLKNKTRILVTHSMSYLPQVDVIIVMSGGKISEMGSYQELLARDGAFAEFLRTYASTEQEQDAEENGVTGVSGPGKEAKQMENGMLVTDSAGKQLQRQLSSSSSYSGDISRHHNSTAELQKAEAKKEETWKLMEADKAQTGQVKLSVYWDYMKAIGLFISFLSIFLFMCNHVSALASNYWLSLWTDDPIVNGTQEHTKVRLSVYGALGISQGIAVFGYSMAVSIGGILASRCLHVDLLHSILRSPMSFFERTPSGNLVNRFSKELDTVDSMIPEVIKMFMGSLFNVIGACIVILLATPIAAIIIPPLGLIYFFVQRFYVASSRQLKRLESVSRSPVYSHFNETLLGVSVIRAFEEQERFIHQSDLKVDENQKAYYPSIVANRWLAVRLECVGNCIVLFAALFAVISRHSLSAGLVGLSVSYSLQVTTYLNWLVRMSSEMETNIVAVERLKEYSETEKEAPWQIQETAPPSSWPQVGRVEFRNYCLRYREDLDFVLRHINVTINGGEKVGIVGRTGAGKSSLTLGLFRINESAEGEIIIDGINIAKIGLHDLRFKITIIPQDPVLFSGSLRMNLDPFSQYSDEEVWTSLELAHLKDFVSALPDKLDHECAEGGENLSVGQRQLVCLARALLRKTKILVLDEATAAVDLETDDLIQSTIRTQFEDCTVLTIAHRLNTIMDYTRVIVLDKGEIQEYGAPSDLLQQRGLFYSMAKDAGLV

NIH3T3 [3] = assay: Intrinsic cytotoxicity against mouse NIH/3T3 cells overexpressing MDR1 at 10 uM after 72 hrs by MTT assay; type: functional; conditions: NIH3T3, 72 h
Summary of the method: (§2)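 Wild-type or MDR1 NIH-3T3 cells were plated at 3.5×10^3 per well and allowed to attach for 24 h at 37 °C under 5% CO2. Compound was then added at 10 µM and intrinsic cytotoxicity was measured by MTT colorimetric assay. Mean ±SD of three independent experiments performed in triplicate.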

[4] = Intrinsic cytotoxicity against wild type mouse NIH/3T3 cells at 10 uM after 72 hrs by MTT assay; type: cell-based, NIH3T3; conditions: wild type NIH/3T3 cells, read-out: INH; summary of the method: as §2
Leishmania tropica [5] = assay: Growth inhibition of Leishmania tropica promastigotes expressing MDR1 at 10 uM after 72 hrs by MTT assay in presence of daunorubicin relative to control; type: functional; conditions: for inhibition of growth at 10 µM: MDR1, 72 h, read-out: GI
Summary of the method: (§3)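 L. tropica promastigotes in log phase were resuspended at 6×10^6 cells/mL in modified RPMI 1640 with 20% heat-inactivated FBS and exposed to compound for 72 h at 28 °C. Viability was read by MTT. The resistant line overexpresses a Pgp-like transporter and is maintained in 150 µM daunorubicin.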

[6] = biological target: T2, ATP-dependent translocase ABCB1 (Homo sapiens, UniProt P08183); assay: Inhibition of human MDR1 overexpressed in mouse NIH/3T3 cells assessed as daunorubicin accumulation at 10 uM by spectrofluorimetry; type: cell-based; conditions: nih3t3, 10 µM
T2 sequence (P08183 whole entry): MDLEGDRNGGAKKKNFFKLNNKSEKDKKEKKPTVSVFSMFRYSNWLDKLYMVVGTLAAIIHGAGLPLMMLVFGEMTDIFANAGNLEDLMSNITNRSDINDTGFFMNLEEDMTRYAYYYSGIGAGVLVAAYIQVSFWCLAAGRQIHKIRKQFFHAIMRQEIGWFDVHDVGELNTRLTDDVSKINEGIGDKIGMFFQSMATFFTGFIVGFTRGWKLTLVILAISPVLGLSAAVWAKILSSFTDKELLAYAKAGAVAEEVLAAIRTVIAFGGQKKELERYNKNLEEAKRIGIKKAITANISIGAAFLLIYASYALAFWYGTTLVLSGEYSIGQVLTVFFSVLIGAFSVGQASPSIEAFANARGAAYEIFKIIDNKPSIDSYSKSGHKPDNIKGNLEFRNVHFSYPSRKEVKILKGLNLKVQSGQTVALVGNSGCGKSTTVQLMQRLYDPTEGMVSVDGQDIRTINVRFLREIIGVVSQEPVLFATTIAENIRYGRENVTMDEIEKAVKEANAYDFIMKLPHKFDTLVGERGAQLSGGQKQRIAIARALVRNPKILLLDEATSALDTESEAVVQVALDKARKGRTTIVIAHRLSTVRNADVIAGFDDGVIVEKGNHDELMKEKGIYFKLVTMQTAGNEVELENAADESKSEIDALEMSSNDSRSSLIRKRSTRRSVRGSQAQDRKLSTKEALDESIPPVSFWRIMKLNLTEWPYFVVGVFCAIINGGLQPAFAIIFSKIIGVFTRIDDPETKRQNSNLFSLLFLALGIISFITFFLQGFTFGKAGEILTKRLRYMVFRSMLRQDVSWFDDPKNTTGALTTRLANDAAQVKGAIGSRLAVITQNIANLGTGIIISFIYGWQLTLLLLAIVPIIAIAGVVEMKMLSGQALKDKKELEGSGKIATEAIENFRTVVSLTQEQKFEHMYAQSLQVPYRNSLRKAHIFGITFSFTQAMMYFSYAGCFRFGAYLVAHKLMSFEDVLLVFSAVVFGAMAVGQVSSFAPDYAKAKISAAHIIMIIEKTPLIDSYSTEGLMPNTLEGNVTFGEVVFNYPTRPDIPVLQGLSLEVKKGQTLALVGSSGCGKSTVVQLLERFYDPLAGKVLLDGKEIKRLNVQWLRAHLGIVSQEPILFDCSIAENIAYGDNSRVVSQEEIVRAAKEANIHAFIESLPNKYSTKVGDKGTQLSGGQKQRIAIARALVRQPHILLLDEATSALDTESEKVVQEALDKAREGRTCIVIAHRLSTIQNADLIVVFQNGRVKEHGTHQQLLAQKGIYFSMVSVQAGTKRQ
Summary of the method: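 NIH-3T3 cells transfected with human MDR1-G185 were incubated 2 h at 37 °C with 10 µM daunorubicin, with or without 10 µM compound, in DMEM plus 10% HIFBS. Cells were washed twice, lysed in SDS/Tris buffer pH 7.4 overnight at 4 °C, and read by plate fluorometry. Uptake is expressed relative to wild-type NIH-3T3 accumulation (100%). Three independent experiments, ±SD.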

[7] = biological target: T2, ATP-dependent translocase ABCB1; assay: Inhibition of human MDR1 overexpressed in mouse NIH/3T3 cells assessed as daunorubicin accumulation by flow cytometry; type: cell-based, NIH3T3
Summary of the method: (§4)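 MDR1 and wild-type NIH-3T3 cells were incubated 0.5 h at 37 °C in DMEM plus 10% HIFBS with 2 µM daunorubicin and varying compound concentrations. Cells were washed, trypsinized, taken up in cold PBS, gated to exclude debris, and FL2 fluorescence was measured. Signals were converted to % Pgp inhibition normalized to wild type and fitted to y = Bmax·x/(Ki + x). Three experiments in triplicate.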

[8] = biological target: T2, ATP-dependent translocase ABCB1; assay: Inhibition of human MDR1 overexpressed in mouse NIH/3T3 cells assessed as daunorubicin accumulation by flow cytometry relative to control; type: cell-based; conditions: nih3t3; summary of the method: as §4
NIH3T3 [9] = assay: Intrinsic cytotoxicity against mouse NIH/3T3 cells overexpressing MDR1 after 72 hrs by MTT assay; type: functional, cell-based; conditions: NIH3T3, 72 h
[10] = Intrinsic cytotoxicity against wild type mouse NIH/3T3 cells after 72 hrs by MTT assay; type: cell-based; conditions: NIH3T3, 72 h
NIH3T3 [11] = assay: Resistance index, ratio of IC50 for mouse NIH/3T3 cells expressing MDR1 to IC50 for wild type mouse NIH/3T3 cells
Summary of the method: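 Cells were plated at 3.5×10^3 per well and attached for 24 h. MDR1 and wild-type NIH-3T3 cells were exposed for 72 h at 37 °C to increasing daunorubicin, with or without 10, 3 or 1 µM modulator. Growth was read by MTT, and IC50 came from four-parameter logistic fits. RI is the IC50 in MDR1 cells divided by the IC50 in wild-type cells. Three independent experiments.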

Leishmania tropica [12] = assay: Growth inhibition of wild type Leishmania tropica promastigotes at 10 uM after 72 hrs by MTT assay relative to control; type: functional; conditions: read-out: GI; summary of the method: as §3
NIH3T3 [13] = assay: Intrinsic cytotoxicity against mouse NIH/3T3 cells overexpressing MDR1 at 3 uM after 72 hrs by MTT assay; type: functional; conditions: NIH3T3, 72 h
[14] = Intrinsic cytotoxicity against wild type mouse NIH/3T3 cells at 3 uM after 72 hrs by MTT assay; conditions: wild type NIH/3T3 cells

Activity [2]: Not Active
Activity [6]: Active
Ki [7]: 420 nM
inhibition (INH) [8]: 105.8%
Structure (SMILES): COc1ccc2c(c1)OC[C@H]1[C@@H]2C2=C(OC1(C)C)C1=C(C(=O)C2=O)[C@H]2c3ccc(OC)cc3OC[C@H]2C(C)(C)O1
Activity [1]: Not Active
inhibition at 10 µM (NIH3T3 [3]): 3.5%
cytotoxicity at 72 h, 10 µM [4]: 9.7%
Activity (Leishmania tropica [5]): inactive

Structure (SMILES): CC1(C)OC2=C(C(=O)C(=O)C3=C2OC(C)(C)[C@H]2COc4c(Br)cc(Br)cc4[C@@H]32)[C@@H]2c3cc(Br)cc(Br)c3OC[C@@H]21
Activity (Leishmania tropica [5]): inactive

Structure (SMILES): C[C@@H]1CC[C@H]2[C@H](C1)C1=C(OC2(C)C)C2=C(C(=O)C1=O)[C@H]1C[C@@H](C)CC[C@@H]1C(C)(C)O2
inhibition of growth at 10 µM (Leishmania tropica [5]): > 75%

Structure (SMILES): COc1cccc2c1C(=O)c1c(O)c3c(c(O)c1C2=O)C[C@@](O)(C(C)=O)C[C@@H]3O[C@H]1C[C@H](N)[C@H](O)[C@H](C)O1 [DAUNORUBICIN]
IC50 (NIH3T3 [9]): 1010 nM
IC50 [10]: 44 nM
Ratio IC50 (NIH3T3 [11]): 23

Structure (SMILES): CC1(C)OC2=C(C(=O)C3=C(C2=O)[C@H]2c4cc(Br)ccc4OC[C@H]2C(C)(C)O3)[C@H]2c3cc(Br)ccc3OC[C@H]21
Activity (Leishmania tropica [5]): inactive

Activity [2]: Not Active
Activity [6]: Active
Ki [7]: 770 nM
inhibition (INH) [8]: 72%
Structure (SMILES): C[C@@H]1CC[C@@H]2[C@@H](C1)C1=C(OC2(C)C)C(=O)C2=C(OC(C)(C)[C@@H]3CC[C@@H](C)C[C@@H]23)C1=O
Activity [1]: Not Active
inhibition at 10 µM (NIH3T3 [3]): 18.1%
cytotoxicity at 72 h, 10 µM [4]: 0%

Activity [2]: Not Active
Activity [6]: Active
Ki [7]: 510 nM
inhibition (INH) [8]: 104.3%
Structure (SMILES): COc1ccc2c(c1)OC[C@@H]1[C@H]2C2=C(OC1(C)C)C(=O)C1=C(OC(C)(C)[C@@H]3COc4cc(OC)ccc4[C@H]13)C2=O
Activity [1]: Not Active
inhibition at 10 µM (NIH3T3 [3]): 0%
cytotoxicity at 72 h, 10 µM [4]: 6.5%
Activity (Leishmania tropica [5]): inactive

Activity [2]: Not Active
Activity [6]: Active
Ki [7]: 1040 nM
inhibition (INH) [8]: 112.5%
Structure (SMILES): COc1ccc2c(c1)OC[C@H]1[C@@H]2C2=C(OC1(C)C)C1=C(C(=O)C2=O)[C@@H]2c3ccc(OC)cc3OC[C@@H]2C(C)(C)O1
Activity [1]: Not Active
inhibition at 10 µM (NIH3T3 [3]): 10.8%
cytotoxicity at 72 h, 10 µM [4]: 24.7%
inhibition of growth at 10 µM (Leishmania tropica [5]): > 75%

Structure (SMILES): CC1(C)OC2=C(C(=O)C(=O)C3=C2OC(C)(C)[C@H]2COc4ccc5ccccc5c4[C@@H]32)[C@@H]2c3c(ccc4ccccc34)OC[C@@H]21
inhibition of growth at 10 µM (Leishmania tropica [5]): 100%

Structure (SMILES): C[C@H]1CC[C@@H]2[C@@H]1C1=C(OC2(C)C)C2=C(C(=O)C1=O)[C@H]1[C@@H](CC[C@@H]1C)C(C)(C)O2
inhibition of growth at 10 µM (Leishmania tropica [5]): > 75%

Structure (SMILES): CC1(C)OC2=C(C(=O)C(=O)C3=C2OC(C)(C)[C@H]2COc4ccc(Br)cc4[C@@H]32)[C@@H]2c3cc(Br)ccc3OC[C@@H]21
inhibition of growth at 10 µM (Leishmania tropica [12]): 75%
inhibition of growth at 10 µM (Leishmania tropica [5]): > 75%

Structure (SMILES): COc1ccc(CCN(C)CCCC(C#N)(c2ccc(OC)c(OC)c2)C(C)C)cc1OC (stereo not drawn)
inhibition at 10 µM (NIH3T3 [3]): 11.2%

Structure (SMILES): O[C@@H](COc1cccc2ncccc12)CN1CCN([C@@H]2c3ccccc3[C@@H]3[C@H](c4ccccc42)C3(F)F)CC1 [ZOSUQUIDAR]
inhibition at 10 µM (NIH3T3 [3]): 3.1%
inhibition at 3 µM (NIH3T3 [13]): 3.1%
cytotoxicity at 72 h, 10 µM [4]: 2.4%
cytotoxicity at 72 h, 3 µM [14]: 2.4%

Structure (SMILES): CC1(C)OC2=C(C(=O)C(=O)C3=C2OC(C)(C)[C@H]2COc4ccc(Br)cc4[C@@H]32)[C@H]2c3cc(Br)ccc3OC[C@H]21
Activity (Leishmania tropica [5]): inactive

Structure (SMILES): CC1(C)OC2=C(C(=O)C(=O)C3=C2OC(C)(C)[C@H]2COc4c(Br)cc(Br)cc4[C@@H]32)[C@H]2c3cc(Br)cc(Br)c3OC[C@H]21
Activity (Leishmania tropica [5]): inactive
